Sampled rows, rich in hits. Any-hit rate of the full collection: about 2.4%.
H9c2 TAG inh: triacylglycerol accumulation inhibition. hit rate 0.66% among 230,000. H9c2 cells, Nile Red lipid (TAG) fluorescence; cells loaded with 200 µM oleic acid. inhibition, % at 12.5 µM;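 active = pattern-corrected inhibition of lipid staining of at least 50% with the nuclear-stain viability signal not falling by more than 50%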;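 note: 0% = DMSO wells and 100% = triacsin C control wells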
MC4R antagonist: antagonists of human melanocortin 4 receptor (MC4R); P32245; MC4R-expressing cells, MTII-stimulated cAMP, LANCE TR-FRET; inhibition, % at 6.5 µM; hit rate 0.48% among 360,000; AID 540295;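 active = inhibition above its plate's cutoff, the mean of tested wells on that plate plus 3 SD, cut at about 29% in these data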;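 note: 0% = Melanotan II alone and 100% = Melanotan II plus saturating MCL0020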
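System: U2OS-MC4R stable cell line; Technique: Eu-cAMP/anti-cAMP TR-FRET, emission 671 nm; Repeats: single well per compound; Also added: Melanotan II; Dosing: one concentration, 6.5 µM nominal; Schedule: 30-min compound, 1-h challenge, 1-h detection, room temperature.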
aDG glyco act: increases alpha dystroglycan glycosylation; hit rate 0.22% among 360,000; Pro5-aDG cells, alpha-DG glycosylation AlphaScreen (IIH6); 0% Pro5, 100% B10-LARGE cell signal; AID 624168; activation, % at 10 µM;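 active = activation of at least 8% versus controls, or a plate z-score of at least 8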;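 note: Pro5 are CHO cells carrying HIG-tagged alpha-DG that lacks glycosylation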
MC4R barr agon: agonists of human melanocortin 4 receptor (MC4R) beta-arrestin | U2OS MC4R beta-arrestin complementation, luminescence; percent of melanotan II response, DMSO zero | activation, % at 8.9 µM | hit rate 0.98% among 360,000;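 active = activation above a per-plate cutoff, the mean activation of sample wells on that plate plus 3 SD, cut at about 8% in these data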
TbMetRS inhib: blocks T. brucei methionyl-tRNA synthetase activity; purified T. brucei MetRS, ATP depletion, Kinase-Glo luminescence; inhibition, % at 11.9 µM; hit rate 0.4% among 360,000;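 active = inhibition above a per-plate cutoff of the control wells' mean inhibition plus 3 SD, cut at about 5.5% in these data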;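 note: 0% = DMSO wells median and 100% = median of wells with control inhibitor compound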
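Measured by: Kinase-Glo luciferase luminescence reporting remaining unconsumed ATP. Material: purified T. brucei MetRS enzyme. Doses: 11.9 µM compound single dose, 0.9% DMSO. Medium: HEPES buffer containing pyrophosphatase, BSA, spermine, DTT. Times: 15 min preincubation, 2 h reaction, all 25 °C. Reagent: methionine, ATP and bulk E. coli tRNA.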
NTR1 ag: activates human neurotensin receptor 1; P30989; NTR1-U2OS beta-arrestin-GFP spot imaging, agonist mode; activation, % at 20 µM; hit rate 0.17% among 330,000;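 active = activation at or above 40% of the spot to cytoplasm intensity ratio, with at least 20 cells analyzed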;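 note: 0% = DMSO without peptide and 100% = 100 nM NTR1 peptide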
Target sequence (P30989 whole entry, looked up): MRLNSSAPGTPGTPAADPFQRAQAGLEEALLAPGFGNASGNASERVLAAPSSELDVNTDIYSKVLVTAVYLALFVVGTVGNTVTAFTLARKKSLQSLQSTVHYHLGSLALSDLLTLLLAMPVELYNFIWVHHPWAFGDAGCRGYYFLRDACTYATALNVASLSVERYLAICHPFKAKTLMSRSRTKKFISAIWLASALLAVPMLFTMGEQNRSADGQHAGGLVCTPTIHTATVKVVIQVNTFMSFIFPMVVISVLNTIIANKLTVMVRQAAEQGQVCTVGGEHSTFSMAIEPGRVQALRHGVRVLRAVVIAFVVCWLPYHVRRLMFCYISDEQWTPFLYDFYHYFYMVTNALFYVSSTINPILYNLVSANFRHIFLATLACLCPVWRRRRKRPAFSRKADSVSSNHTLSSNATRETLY
MC4R barr conf: human MC4R beta-arrestin agonism confirmation; shares compounds with MC4R barr agon; U2OS MC4R beta-arrestin recruitment, luminescence; scaled DMSO 0%, Melanotan II 100%; activation, % at 8.9 µM; hit rate 31% among 2,400;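 active = mean activation across replicates above the hit cutoff set in the earlier primary screen, cut at about 8% in these data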
MOR DOR agonist: activates mu-delta opioid heterodimer, MC4R agonist counter-screen; shares compounds with MC4R barr agon; U2OS PathHunter beta-arrestin, beta-gal luminescence; percent of deltorphin B response, DMSO zero; activation, % at 9.2 µM; hit rate 5.8% among 2,400;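 active = mean activation across replicates exceeds the hit threshold derived in the earlier primary screen, cut at about 18% in these data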;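 note: 100% = deltorphin B at 0.9 µM final and 0% = DMSO alone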
Starred values were filed as active, the others as inactive; / = no result given.

SMILES | H9c2 TAG inh | MC4R antagonist | aDG glyco act | MC4R barr agon | TbMetRS inhib | NTR1 ag | MC4R barr conf | MOR DOR agonist
C[C@@H]1CCCN1[C@H]1CS(=O)(=O)N[C@@H]1COCc1ccccc1 | / | / | 0 | / | -1 | / | / | /
CCOC1=C2[C@@H](CN(S(=O)(=O)c3ccc(C)cc3)[C@H]2c2ccccc2Cl)[C@H]2C(=O)N(Cc3ccccc3)C(=O)[C@H]2C1 | / | / | 0 | / | 0 | / | / | /
COc1ccccc1NC(=O)c1nnn(CC(=O)Nc2ccccc2)c1N | 5 | -2 | 0 | -1 | 0 | -2 | / | /
Nc1ccc(C(=O)OCc2nc3cc4ccccc4cc3[nH]2)cc1 | 10 | 4 | 0 | -3 | 3 | 1 | / | /
CCCNC(=O)C1(C)CCN1C(=O)c1ccc(C(C)(C)C)cc1 (configuration not stated) | -7 | -3 | 0 | -1 | 0 | / | / | /
CCOc1ccc(C(=O)Nc2ccc(NC(=O)c3ccccc3)c(C)c2)cc1[N+](=O)[O-] | 20 | 5 | 0 | 12* | 0 | 0 | -3 | 5
S=c1[nH]nc(-c2cccs2)n1/N=C/c1cn(-c2ccccc2)nc1-c1cccs1 | 29 | 25 | 0 | 10* | 0 | 8 | 1 | 4
CCOc1ccc2nc(N(CCN(C)C)C(=O)/C=C/c3cccs3)sc2c1 | / | -5 | 0 | -2 | -1 | 1 | / | /
CCOC(=O)[C@]12CCCC=C1N(Cc1ccco1)C(=O)[C@H](CC(=O)NCc1cccs1)C2 | / | / | 0 | / | 0 | / | / | /
CC(C)CN1CCC1(C)C(=O)Nc1cccc(C#N)c1 (configuration not stated) | -6 | 9 | 0 | 2 | 0 | / | / | /
CCOc1ccc(C(=O)Nc2ccc(NC(=O)c3ccco3)c(Cl)c2)cc1Cl | / | -8 | 0 | 36* | 1 | 17 | 3 | 19*
Cc1cc(OC(C)C(=O)NCc2ccccn2)c2c(C)c(Cc3ccccc3)c(=O)oc2c1 (configuration not stated) | / | 11 | 0 | 11* | -1 | 7 | 1 | 2
CCOC(=O)[C@]12CCC=C1N(Cc1ccc(Cl)cc1Cl)C(=O)[C@H](CC(=O)NCC13CC4CC(CC(C4)C1)C3)C2 | / | / | 0 | / | 0 | / | / | /
CCOc1cccc2sc(N(CCN(C)C)C(=O)/C=C/c3cccs3)nc12 | / | -2 | 0 | 15* | 0 | 1 | 3 | 9
O=c1[nH]c(CN(CCc2ccccc2)S(=O)(=O)c2ccc(Cl)cc2)nc2ccccc12 | / | 2 | 0 | 23* | -2 | 24 | 5 | 8
O=C(CN(Cc1ccccc1)S(=O)(=O)c1cccc(C(F)(F)F)c1)NC1CCCCC1 | / | 4 | 0 | 12* | 1 | 3 | 0 | 5
Cc1nn(CC(=O)NCc2cccc3ccccc23)c(=O)c2ccccc12 | 8 | -4 | 0 | 19* | -1 | 0 | 4 | 4
CCCCCc1ccc(OCCC[n+]2ccccc2)c(CCCCC)c1 | 88 | 18 | 0 | 15* | -1 | 13 | 4 | 8
CN(C)CCN(C(=O)/C=C/c1cccs1)c1nc2ccc(Br)cc2s1 | / | 4 | 0 | 31* | 0 | -1 | 12* | 6
CCOc1ccc(C(=O)Nc2ccc(NC(=O)c3ccco3)c(Cl)c2)cc1Br | / | 1 | 0 | 36* | 0 | 16 | 6 | 16
O=C(Nc1ccc(NC(=O)c2sc3ccccc3c2Cl)cc1Cl)c1ccco1 | / | 0 | 0 | 36* | 0 | 2 | 8.8* | 3
CN1CCN(CCCNC(=O)Cn2ncc3c4ccccc4n(C)c3c2=O)CC1 | 6 | 3 | 0 | 0 | 0 | -2 | / | /
CCOc1cc(C(=O)Nc2ccc3c(c2)OCO3)ccc1OCCOc1ccccc1Cl | 12 | 1 | 0 | 10* | 0 | 0 | 12* | 6
O=c1cc(-c2ccccc2)oc2ccc3ccccc3c12 | -21 | 3 | 0 | 10.0* | 0 | / | 9.5* | 4
CC1(C(=O)NS(=O)(=O)c2ccc(Cl)cc2)CCN1C(=O)CCc1cccs1 (configuration not stated) | 3 | 15 | 0 | 0 | 0 | / | / | /
SMILES | H9c2 TAG inh | MC4R antagonist | aDG glyco act | MC4R barr agon | TbMetRS inhib | NTR1 ag | MC4R barr conf | MOR DOR agonist
CCC(=O)NC(=S)Nc1ccc(NC(=O)c2ccc(C)c([N+](=O)[O-])c2)cc1 | / | 11 | 0 | 11* | 0 | 7 | 0 | 7
COc1cc(/C=C/C(=O)O)ccc1O | / | 2 | 0 | 0 | 1 | 5 | / | /
COC(=O)C[C@H]1CC[C@@H](NC(=O)Nc2cccc(OC)c2)[C@@H](CO)O1 | / | / | 0 | / | 0 | / | / | /
CC/C(O)=C1\C(=O)CCCC1=NCCc1nc2ccccc2[nH]1 | 2 | 2 | 0 | 1 | 1 | 2 | / | /
CC(=O)Nc1ccc(OCCC[n+]2ccccc2)cc1 | 15 | -1 | 1 | -2 | 0 | -1 | / | /
CN(C)CCN(C(=O)/C=C/c1cccs1)c1nc2c(F)cc(F)cc2s1 | / | 8 | 0 | 21* | 0 | 10 | 5 | 14
FC(F)(F)c1ccccc1Cc1c(-c2ccccc2)nc2ccc(Br)cn12 | / | / | 0 | / | -1 | / | / | /
COc1cc(/C=C/C(=O)/C=C(O)/C=C/c2ccc(O)c(OC)c2)ccc1O | -4 | 8 | -1 | 12* | 0 | 7 | 12* | 6
CC1(C(=O)Nc2cnc3ccccc3c2)CCN1Cc1ccccc1Cl (configuration not stated) | -8 | 6 | 0 | 1 | 0 | / | / | /
COc1ccc(OC)c(NC(=O)Nc2nc(C(N)c3ccccc3Cl)cs2)c1 (configuration not stated) | -9 | 16 | 4 | -1 | 0 | / | / | /
Cc1nc2sccn2c(=O)c1S(=O)(=O)N1CCN(c2ccccc2F)CC1 | 1 | 11 | 0 | 1 | 0 | / | / | /
COc1ccc(/C=C(/NC(=O)c2ccccc2)c2nc3ccccc3[nH]2)cc1OC | -24 | -8 | 0 | -1 | 0 | 1 | / | /
CCOc1ccc(C(=O)Nc2cccc([N+](=O)[O-])c2)cc1Br | / | -10 | 1 | 15* | -1 | 3 | 4 | 8
CN(C)CCCN(C(=O)/C=C/c1cccs1)c1nc2ccc(F)cc2s1 | 33 | -7 | 0 | 10* | -1 | -1 | 16* | 8
CN(C)CCCN(C(=O)CCc1ccccc1)c1nc2ccc(Cl)cc2s1 | / | -4 | 2 | 11* | 2 | 7 | 31* | 16
Cn1c2ccccc2c2cnn(CC(=O)Nc3cccc(F)c3)c(=O)c21 | 7 | 8 | 0 | 9.7* | 0 | 0 | 1 | 3

Screens from PubChem BioAssay.
